Measured values from the EternaBench riboswitch data.

System: MS2 coat protein
Test: apparent Kd, MS2 coat protein; higher = weaker binding; RNA-MaP array
Method in brief: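 The designed RNAs, transcribed from sequenced DNA templates on an Illumina sequencing chip, were incubated with fluorescently labeled MS2 coat protein at room temperature. Protein ranged from 1.5 nM to 3 μM, with 0.8–1.5 h incubation at the lowest and 10–20 min at the highest concentrations, in Tris-HCl pH 7.5 buffer with KCl, MgCl2, BSA, DTT, tRNA and Tween20, with or without input ligand. The median of per-cluster binding-curve fits gives the apparent Kd, and designs measured on fewer than 10 clusters were excluded.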

[1] = designed as: ON switch for flavin mononucleotide, no ligand
[2] = ligand present: flavin mononucleotide, designed as: ON switch for flavin mononucleotide
[3] = designed as: OFF switch for flavin mononucleotide, no ligand
[4] = ligand present: flavin mononucleotide, designed as: OFF switch for flavin mononucleotide

Sequence | apparent Kd [3] [nM] | apparent Kd [4] [nM] | also measured
CGCUAAGAGCGGCACCUCCACAUGAGGAUCACCCAUGUUUGAAGAAGGCCAAUUUACGUAAGACUGGAGGAUAUUCAGGAGAGU |  |  | apparent Kd [1]: 10.1 nM; apparent Kd [2]: 5.9 nM
UCAUUUUCAGAAGGAUAUUUACCAGGCCAAGGUAAAGAAGGUCUAUGGGUCACUUCCUUGAUACAUGAGGAUCACCCAUGUGAA | 292 | 429 | 
AUUAGGCGGCAGAAGGCCCAUACCCGGACAUGAGGAUCACCCAUGUACUCGUUUCGCCAUAUCAGGGAGGAUAUGCCAACAACU | 17.5 | 15.8 | 
UCUCAGUGAGGAUAUCGAACAGACCUUUGUGUGCUAAUUUUCGAGAAGGCACAUGAGGAUCACCCAUGUGACUC | 54.6 | 49.7 | 
CUAGUGUGAGGAUAUGAGUCAACCUUUUAGUUCUAAGGAGAUCAGAAGGCACAUGAGGAUCACCCAUGUCAGAA | 33.4 | 84 | 
CGGGCACAUGAGGAUCACCCAUGUAAGGAUAUGAACAGUUUUCACAGAGUUUCACUAUUCAGAAGGUACGUUUC | 24.2 | 20.8 | 
AUGUGAGGACAUGAGGAUCACCCAUGUCGGGAACCUCUCGCAGAGGAUAUUCGAGAAGCAACGUUGAAGAAGGCUGGCGAAACC | 18.1 | 13.7 | 
UAGAGCGGCAACAUGAGGAUCACCCAUGUGGGCGAUGAGGCUCAGGAUAUACACCACCGCUGGACGUAGAAGGGAGACUCGCCG | 41.1 | 20.1 | 
AACUAAAACGAUAGUCGACAUGAGGAUCACCCAUGUACAAAACAGGAUAUAAGAUUACCGGUGUGUAAGAAGGGUUUGCUAUCA |  |  | apparent Kd [1]: 15.2 nM; apparent Kd [2]: 12.6 nM
AUAAAUAAUUCAGGAUAUUGCGAUCAAACAACAUGAGGAUCACCCAUGUCCGUAAACACAACAAGCAAGAAGGGAAAGAAUCAA |  |  | apparent Kd [1]: 24.6 nM; apparent Kd [2]: 14.6 nM
ACGAAUGGUUCAACAUGAGGAUCACCCAUGUGAUCUUCCAUUCAGGAUAUGUGUAGUAGAUCUCAACAGAAGGGAAUAAAAUAG | 35.8 | 38.7 | 
GAAUGUUGGAAGAAGGCACGCCCUGCAUGGCGGUGAGGAUAUUCCGUACUUGGAGUGGAAACAUGAGGAUCACCCAUGUAAGUA | 36.8 | 37 | 
CGACAUUAGUAGAAGGAGGAGUAGCGAUAGAGCCUAGGAUAUACGAACAAAUACAUGAGGAUCACCCAUGUUGACGAUCCAUCA | 49 | 45.8 | 
GUAUUGUAAGGAUAUAGUAGGCCAGUACGAAGGCUUGAGCACUAGAAGGUACAUGAGGAUCACCCAUGUGGUGG | 401 | 146 | 
AGAGAGUCAGGAUAUAAAUAUAAAGAGAUAAAGCAAACAAUUUAGAAGGGACAUGAGGAUCACCCAUGUGAUAA | 13.6 | 12.7 | 
CAUCGGGCGGUAAAUGGCGGGUACGGUGAUACCAGUUUUUGAUUUAACCCUUGGCAGCACUAUACAUGAGGAUCACCCAUGUAAU |  |  | apparent Kd (designed as: OFF switch for theophylline, no ligand): 17.9 nM; apparent Kd (ligand present: theophylline, designed as: OFF switch for theophylline): 30 nM
GAUCCCACGAAGAAGGUCAGAUUUAGAUUACUUGAAGGAUAUUCACAUGAGGAUCACCCAUGUCCCGGCGCGGACUAGCCGAAU | 107 | 235 | 
AGGUGUCCAGGAGGAUAUGAUUGCAACACGCCCUCAGAAGGCCUUAUAUACAAAGCAUACAUGAGGAUCACCCAUGUAAUUGGA |  |  | apparent Kd [1]: 8.74 nM; apparent Kd [2]: 9.11 nM
GUUCGCUGAGGAUAUACAUGAGGAUCACCCAUGUUCAAGUCUCGUGACUGUUCCCAGCGUAGAAGGCAGCGGUG | 7.62 | 8.85 | 
UUAAAGGCACCUCAUGGGACUAUAAACCCGCGAGGACCGGUACGGCCGCCACUCGAAUAUCAACAUGAGGAUCACCCAUGUGGUU |  |  | apparent Kd (designed as: OFF switch for tryptophan, no ligand): 21.8 nM; apparent Kd (ligand present: tryptophan, designed as: OFF switch for tryptophan): 48.5 nM
UAAAUUGAAGGAUAUACAUGAGGAUCACCCAUGUAAGAAAUACAUGAAAAUAACAACAGUAGAAGGUCAAAACU | 15.9 | 12.7 | 
UAUGGACAUGAGGAUCACCCAUGUGGUAGAUGCUUAGGAUAUUAGACAGGAUACAUGUACUAAGAAGGAAGAUGGU |  |  | apparent Kd [1]: 266 nM; apparent Kd [2]: 102 nM
UUGCUAACAGUAGGAUAUUCAAAACAGCGUGAGGAAGAAGGACUAGCGACUUCGUGACAUGAGGAUCACCCAUGUGUAAGGCCA |  |  | apparent Kd [1]: 12.5 nM; apparent Kd [2]: 9.89 nM
CCUGGGACAUGAGGAUCACCCAUGUGUGUUAUCGGUGCGUGAGAGGAUAUACACAGCGUCCGUUAGUAGAAGGCUCAUGAUGUA | 88.3 | 52.5 | 
UGAGUCUAAGGAUAUGCUGCCGACAACAUGAGGAUCACCCAUGUCUUUCGUUGUUCGCCGGCAGAAGGUAGCAAUU | 561 | 262 | 
GUAAGACAAGGCAAGGAUAUGCCCUAAUGGACAUGAGGAUCACCCAUGUGGUUGCAUAAUCAAAAGCAGAAGGUGCUACAACACGG |  |  | apparent Kd [1]: 48.3 nM; apparent Kd [2]: 38.8 nM
UAAAGGUUCCAGAAGGCCACGACUCGAUCCUGUGGAGGAUAUGGGACAUGAGGAUCACCCAUGUCUGGUGGAUUACAUCCCACA |  |  | apparent Kd [1]: 20.4 nM; apparent Kd [2]: 32.2 nM
